Screens: PubChem, several laboratories
T cell modulator: modulators of CD8 T cell-vesicle binding, primary screen, mouse 2C CD8+ T cells, flow cytometry | 2C CD8+ T cell-vesicle binding; hits give low values | response (vesicle binding), % at 7 µM | 330,000 tested, 0.068% active;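 active means response, share of CD8 T cells binding vesicles, and their 90th percentile fluorescence all below set limits, cut at about 80% in these data, passing the limit was not always enough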;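 further: values below 100% mean blocked vesicle binding to the CD8+ T cells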
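material = purified 2C TCR transgenic mouse naive CD8+ T cells | controls = Unloaded micro-vesicles (low), QL9 vesicles with 0.7% DMSO (high) | detection = cytometric PE anti-B7-1 and Alexa647 anti-CD8 signals after 1% paraformaldehyde fixation | incubation = binding step 1.5 h, 37 °C, antibody labelling 20 min, ice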
MC4R ag barr: MC4R agonists recruiting beta-arrestin, primary screen, cell-based, luminescence, agonist arm of biased-ligand search; Melanocortin receptor 4 (Homo sapiens), P32245; U2OS MC4R beta-arrestin complementation; percent of melanotan II response, DMSO zero; activation, % at 8.9 µM; 360,000 tested, 0.98% active;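 active means activation above a per-plate cutoff, the mean activation of sample wells on that plate plus 3 SD, cut at about 8% in these data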
Target sequence (P32245 whole entry, looked up): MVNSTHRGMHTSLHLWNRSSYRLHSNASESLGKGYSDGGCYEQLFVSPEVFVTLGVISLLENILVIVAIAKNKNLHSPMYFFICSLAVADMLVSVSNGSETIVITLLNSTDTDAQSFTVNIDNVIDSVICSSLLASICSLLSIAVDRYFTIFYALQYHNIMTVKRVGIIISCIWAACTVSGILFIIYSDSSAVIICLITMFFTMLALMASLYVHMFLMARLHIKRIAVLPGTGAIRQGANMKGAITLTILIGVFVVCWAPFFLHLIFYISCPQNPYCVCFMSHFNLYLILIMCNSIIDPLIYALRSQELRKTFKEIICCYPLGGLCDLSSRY
EP2 antag: human EP2 receptor antagonists, primary screen, TR-FRET cAMP, C6 glioma cells; inhibition, % at 25 µM; 260,000 tested, 0.52% active; C6 glioma cells expressing human EP2; cells stimulated with saturating PGE2; Prostaglandin E2 receptor EP2 subtype (Homo sapiens), P43116; AID 1422, 2008;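 active means percent inhibition above 40 after rounding to a whole number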;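 further: rat C6 glioma host cells with rolipram phosphodiesterase inhibitor present; the protocol text gives 20 µM as final concentration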
MC4R antagonist: MC4R antagonists of cAMP signaling, primary screen, cell-based, TR-FRET, antagonist arm of biased-ligand search; Melanocortin receptor 4 (Homo sapiens), P32245; MC4R-expressing cells, MTII-stimulated cAMP, LANCE TR-FRET; inhibition, % at 6.5 µM; 360,000 tested, 0.48% active;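 active means inhibition above its plate's cutoff, the mean of tested wells on that plate plus 3 SD, cut at about 29% in these data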
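Material: human MC4R-expressing U2OS cells. Probe or stimulus: Melanotan II challenge. Dosing: 6.5 µM single dose. Times: 30-min compound, 1-h challenge, 1-h detection, room temperature. Technique: TR-FRET with Eu-cAMP and labeled anti-cAMP, 671 nm. Replication: singlicate.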
Granule exo inh: LAMP-1 surface exposure blockers, TALL-104 cells – cell-based, flow cytometry, MLPCN library, primary screen | AID 651702, 2012 | 360,000 tested, 0.66% active | inhibition, % at 10 µM | TALL-104 LAMP-1 surface exposure; cells stimulated with thapsigargin and PMA;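 active means inhibition above about 55%, limit read from the data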
EP2 mod: EP2 receptor modulators, cAMP readout, primary screen, cell-based, HTRF cAMP, PGE2 stimulation; EP2-expressing cells, cAMP HTRF FRET, PGE2 co-stimulation; induction, % at 25 µM; Prostaglandin E2 receptor EP2 subtype (Homo sapiens), P43116; 260,000 tested, 0.83% active; AID 940, 2007;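 active means compounds whose cAMP rise, as percent of the full-agonist control response, exceeds 60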;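 further: rat C6 glioma line stably carrying human EP2 under a CMV promoter; the protocol text gives 20 µM as final concentration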
Granule exo CP1: inhibitors of lytic granule exocytosis, confirmation, TALL-104 cells, flow cytometry, Cherry Pick01. LAMP-1 externalization; stimulated with PMA plus thapsigargin. 1,500 tested, 11% active. AID 651954, 2012. shares compounds with Granule exo inh. inhibition, % at 10 µM; in the data active means inhibition above about 60%
Hits are given with their value; 0 = inactive; - = no result given. Compounds with a hit are over-represented: about 2.6% of the library has one in this group of screens.

SMILES	T cell modulator	MC4R ag barr	EP2 antag	MC4R antagonist	Granule exo inh	EP2 mod	Granule exo CP1
O=C(NC1CCCC1)c1ccc2c(c1)N(Cc1ccccc1)CCS2	0	0	-	0	69.5	-	0
Cc1ccc(C)c(S(=O)(=O)NCCCc2ccccc2)c1	0	0	-	0	58.4	-	0
CCN(CC)CCSc1nnc2c3cc(C)ccc3n(Cc3ccccc3)c2n1	0	0	0	0	64	0	0
CCOc1ccccc1N(CC(=O)NC1CCCCC1)S(=O)(=O)c1ccccc1	0	0	-	0	70	-	0
CCOc1ccccc1CNC(=O)CCn1ccc2cc(S(=O)(=O)N3CCCCC3)ccc21	0	0	-	0	62	-	0
COc1ccc(-n2ccnc2CN2CCCC(CO)(Cc3cccc(OC)c3)C2)cc1 (stereo not drawn)	0	0	0	0	60	0	0
CCCn1nc2cc(C(=O)NCCCCc3ccccc3)ccc2c1OCC	0	0	0	0	87.0	0	0
COc1cc(C(=O)Nc2nnc(C)s2)c([N+](=O)[O-])cc1OC	0	0	0	0	0	0	-
CS(=O)(=O)N(CC(=O)Nc1cccc(Cl)c1)c1ccccc1Cl	0	0	0	0	85	0	0
COc1ccccc1C(=O)Nc1c(C)cc(Br)cc1C	0	0	0	0	0	0	-
Cc1cccn2c(=O)c(/C=C(\C#N)S(=O)(=O)c3ccccc3)c(N3CCCCC3)nc12	0	0	0	0	0	0	-
CCN(CC(=O)NCc1cccs1)C(=O)CCOc1ccccc1C	0	0	-	0	0	-	-
COc1cc(C(c2nnnn2C(C)(C)C)N2CCN(c3nc4ccccc4s3)CC2)ccc1O (stereo not drawn)	0	0	0	0	58	0	0
CC(C)(C)c1nnc(NC(=O)CCS(=O)(=O)Cc2ccccc2)s1	0	0	-	0	0	-	-
COc1ccc(C(CNC(=O)Cc2ccc(-c3ccccc3)cc2)N(C)C)cc1 (stereo not drawn)	0	0	-	0	62.3	-	0
C[C@H]1CN=C(Nc2ccccc2)N1CCCC1CCCCC1	0	0	-	0	0	-	-
COc1ccc(/C=C/C(=O)N2CCCc3ccccc32)c(OC)c1	0	0	-	0	71.5	-	0
CC[C@@H]1C(=O)[C@H](Cc2ccccc2)[C@H]2CCCC(=O)N3CC[C@@H]1[C@@H]23	-	0	-	0	63.4	-	0
COc1ccc(N2C(=O)C3CC(C)=C(C)CC3C2=O)c(OC)c1 (stereo not drawn)	0	0	0	0	0	0	-
CCn1ncc(C(=O)NCCc2nc(-c3ccncc3)n[nH]2)c1C	-	-	0	-	-	0	-
COc1cccc(C(=O)Oc2ccccc2/C=C\C(=O)c2cc3ccccc3o2)c1	-	0	0	0	86.2	0	0
CCOC(=O)C1(Cc2cccc(Cl)c2)CCCN(C(=O)c2c(CC)noc2C)C1 (stereo not drawn)	0	0	-	0	59.2	-	0
COC(=O)c1cc(NC(=O)CN(c2ccccc2OC)S(=O)(=O)c2ccccc2)ccc1Cl	0	0	0	0	68	0	0
CC(c1ccon1)N(C)Cc1c(C(=O)N(C)Cc2ccccc2)nc2ccccn12 (stereo not drawn)	0	0	0	0	71.2	0	0
Cn1c(=O)c2c(nc(N3CCN(c4ccccc4)CC3)n2CCCc2ccccc2)n(C)c1=O	0	0	0	0	74	0	0
SMILES	T cell modulator	MC4R ag barr	EP2 antag	MC4R antagonist	Granule exo inh	EP2 mod	Granule exo CP1
Cc1ccc(S(=O)(=O)N2CCOCC2)cc1NC(=O)C1CC(=O)N(c2ccc3c(c2)OCCO3)C1 (stereo not drawn)	0	0	-	0	0	-	-
CCC(c1ccccc1)c1nnc(NC(=O)c2ccco2)s1 (stereo not drawn)	0	0	0	0	0	0	-
COC1OC2COC(c3ccccc3)OC2C(OC(=O)c2ccccc2)C1OC(=O)c1ccccc1 (stereo not drawn)	-	0	-	0	0	-	-
C#Cc1ccc([C@H]2C=C(C(=O)OCC=C)O[C@@H](OCC)[C@@H]2CCCO)cc1	0	0	0	0	78.1	0	0
CCOC(=O)c1ccc(NC(=O)COc2ccc(CNC3CCCCC3)cc2OC)cc1	0	0	0	0	60	0	0
CCCCCc1c(-c2cccc(OC)c2)ncn1CCc1ccccc1OC	-	-	-	-	76.3	-	0
O=C(CCCc1ccccc1)Nc1ccnn1C1CCN(Cc2ccccc2)CC1	0	0	-	0	63.9	-	0
CCOC(=O)c1ccc(NC(=O)c2ccc(C)c(S(=O)(=O)N3CCOCC3)c2)cc1	0	0	0	0	76	0	74
CCOc1ccccc1CN1CCN(Cc2[nH]c3ccccc3c2C)CC1CCO (stereo not drawn)	0	0	0	0	67	0	0
CC(=O)c1cccc(NS(=O)(=O)c2ccc(NC(=O)N3CCCCC3)cc2)c1	0	0	-	0	0	-	-
Cn1c(=N)n(CC(=O)c2ccc(Br)s2)c2ccccc21	0	0	-	0	0	0	-
CCSc1ccc([C@@H]2[C@H]3C(=O)N(C)C(=O)[C@H]3[C@]3(C(=O)OC)CCCCN23)cc1	0	0	-	0	0	-	-
Oc1ccc(-c2c(-c3ccsc3)sc3ccccc23)cc1	0	0	-	0	86.7	-	0
O=[N+]([O-])c1ccccc1/C=N/N1CCN(c2ccccn2)CC1	0	0	0	0	0	0	-
N#CCCn1cc(/C=C(\C#N)c2nc3ccccc3s2)c(-c2ccc(F)cc2)n1	0	0	0	0	0	0	-
O=C1CCC[C@@H]2[C@H](Cc3ccccc3)[C@@H](O)C[C@@H]3CCN1[C@@H]32	-	0	-	0	0	-	-
COc1ccc(N(CC(=O)Nc2cc(C)on2)S(=O)(=O)c2cc(C)ccc2C)cc1	0	0	0	0	57	0	0
O=C(O)CSc1nnc2n(-c3ccccc3)c(=O)c3ccccc3n12	0	0	-	0	0	-	-
CC(=O)c1cccc(NC(=O)C(C)OC(=O)CNC(=O)c2ccc(C)s2)c1 (stereo not drawn)	0	0	0	0	0	0	-
O=C(Nc1nc2ccccc2n1CCN1CCOCC1)c1ccc(COc2ccccc2Br)o1	0	0	0	0	70.2	0	80.5
CCCCc1nc(N2CCN(C(=O)c3ccco3)CC2)c(C#N)c2c1CCCC2	0	0	-	0	79.4	-	0
